The source of these data is ChEMBL document CHEMBL1138880, “Synthesis of DNA-directed pyrrolidinyl and piperidinyl confined alkylating chloroalkylaminoanthraquinones: potential for development of tumor-selective N-oxides” (J Med Chem, 2006).

In experiment [1] the test system is A2780. Nature of the experiment: Inhibition of A2780 cell growth. Type of experiment: functional, cell-based. The note with it: Homo sapiens.
Experiment [2] has as its system A2780. Kind of experiment: Inhibition of Doxorubicin-resistant A2780 cell growth. Format: functional, cell-based. The note with it: Homo sapiens.
Experiment [3] deals with A2780. Kind of experiment: Inhibition of cisplatin-resistant A2780 cell growth. Format: functional, cell-based. The following applies: Homo sapiens.
In experiment [4] the test system is Nucleic Acid. Nature of the experiment: Ability to interstand cross-link DNA by agarose gel cross-link assay. Type of experiment: nucleic-acid assay. The method in brief: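 Linearised, 5′-end 32P-labelled pBR322 DNA (~100 ng) incubated with drug (0.01-10 µM final) in TEOA buffer at 37 °C for 1 h, then stopped. DNA was precipitated, heat-denatured in strand separation buffer (95 °C, 2 min), run on 0.8% agarose at 40 V overnight and autoradiographed. Cross-linked DNA was quantified by densitometry as the mean of three replicates.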

Experiment [5] concerns A2780. Nature of the experiment: Resistance factor, IC50 for A2780 AD cells/ IC50 for A2780 cells. Format: functional, Homo sapiens.
Experiment [6] relates to A2780. Kind of experiment: Resistance factor, IC50 for A2780/cp70 cells/ IC50 for A2780 cells. Type of experiment: functional, Homo sapiens.
The test system of experiment [7] is Panel NCI-60 (60 carcinoma cell lines). Nature of the experiment: Cytotoxicity against NCI60 cell line. Type of experiment: functional. The note with it: Homo sapiens.
Experiment [8] deals with Nucleic Acid. Kind of experiment: Alkylation of DNA at 10 uM after 24 hrs by Taq polymerase stop assay. Type of experiment: nucleic-acid assay. In short, it runs like this:
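Linearised pBR322 was treated with drug for 24 h; the screening range was 1 nM-10 µM. Treated DNA was extended with labelled SRM primer and Taq polymerase over 30 cycles (95 °C 1 min, 58 °C 1 min, 74 °C). Products were run on a denaturing gel in TBE at 55 °C with mechlorethamine and untreated DNA, then autoradiographed to map guanine alkylation sites.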

The test system of experiment [9] is Nucleic Acid. Nature of the experiment: Ability to interstand cross-link DNA upto 100 uM by agarose gel cross-link assay. Format: nucleic-acid assay. In short, it runs like this: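 Agarose gel interstrand cross-link assay on linearised, 5′-end 32P-labelled pBR322 in TEOA buffer at 37 °C. Drug was tested across concentrations up to 100 µM and times up to 24 h. DNA was strand-separated at 95 °C, then run on 0.8% agarose and autoradiographed.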

Experiment [10] deals with Nucleic Acid. Nature of the experiment: Induction of DNA unwinding by agarose gel based supercoiled plasmid pBR322 DNA mobility assay. Format: nucleic-acid assay. The method in brief:
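Circular supercoiled pBR322 (250 ng) with compound in reaction buffer (Tris-HCl pH 7.9, NaCl, KCl, MgCl2, EDTA, BSA, ATP), 30 °C for 15 min; stopped, run on 0.8% agarose in 1× TAE at 100 V for 3 h, EtBr-stained 30 min, visualized under UV.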

The source made the active and inactive calls. The calls are words filed in the database; no cut-off is given here.

In general, IC50 refers to the concentration that inhibits the measured activity by half. A lower IC50 goes with greater potency in that assay. Turning to `O=C1c2ccccc2C(=O)c2c(NCCN3CCCC3CO)cccc21` (stereo not drawn), the IC50 in the experiment on A2780 [1], in the experiment with A2780 [2] and in the experiment with A2780 [3] was greater than 1000 nM throughout.

As for `O=C1c2c(O)ccc(O)c2C(=O)c2c(NCCN3CCCCC3CCl)ccc(NCCN3CCCCC3CCl)c21` (stereo not drawn), the IC50 with A2780 [1] is 178 nM; in the experiment with A2780 [2] it was greater than 1000 nM; with A2780 [3] it was greater than 1000 nM. Further, in the experiment with Nucleic Acid [4], the Activity entry was “Time-dependent effect”.

As a reminder, the GI50 is the concentration at which growth is held to half of that of the control. On to `CN(C)CCNc1ccc(NCCN2CCCC(Cl)C2)c2c1C(=O)c1c(O)ccc(O)c1C2=O` (stereo not drawn), for which the concentration for half-maximal inhibition (IC50) with A2780 [1] was determined as 9 nM; in the experiment on A2780 [2], 75 nM; in the experiment on A2780 [3], 63 nM. The entries for the “Ratio IC50” value with A2780 [5] and in the experiment with A2780 [6] were 8.3 and 7, respectively. Besides, growth in [7] was halved (GI50) at 182 nM.

As to `CN(C)CCNc1ccc(NCCN2CCC(Cl)C2)c2c1C(=O)c1c(O)ccc(O)c1C2=O` (stereo not drawn), the IC50 was found to be 68 nM in the experiment on A2780 [1], 342 nM in the experiment on A2780 [2] and 96 nM with A2780 [3]. Moreover, the entries for the “Ratio IC50” value in the experiment on A2780 [5] and in the experiment with A2780 [6] were 5 and 1.4, respectively.

With `CN(C)CCNc1ccc(NCCN2CCCC2CCl)c2c1C(=O)c1c(O)ccc(O)c1C2=O` (stereo not drawn), the values for the IC50 with A2780 [1], in the experiment with A2780 [2] and in the experiment on A2780 [3] were 29 nM, 292 nM and 79 nM, respectively. Also, the “Ratio IC50” value in the experiment on A2780 [5] stood at 10.1; in the experiment with A2780 [6], 2.7. In addition, the GI50 in experiment [7] came out at 96 nM.

`O=C1c2c(O)ccc(O)c2C(=O)c2c(NCCN3CCCCC3CO)ccc(NCCN3CCCCC3CO)c21` (stereo not drawn): the IC50 was 740 nM with A2780 [1], greater than 1000 nM in the experiment on A2780 [2] and greater than 590 nM with A2780 [3]. For the same molecule, the “Ratio IC50” value in the experiment on A2780 [6] came out at 0.9.

Regarding `O=C1c2ccccc2C(=O)c2c(NCCN3CCCC3CCl)cccc21` (stereo not drawn), the IC50 with A2780 [1], in the experiment on A2780 [2] and with A2780 [3] was greater than 1000 nM each time.

For the molecule `CN(C)CCNc1ccc(NCCN2CCC(Cl)CC2)c2c1C(=O)c1c(O)ccc(O)c1C2=O`, the IC50 was 576 nM in the experiment on A2780 [1], 426 nM with A2780 [2] and 535 nM with A2780 [3]. In addition, the “Ratio IC50” value with A2780 [5] came out at 0.7; with A2780 [6], 0.9. Moreover, the result in the experiment on Nucleic Acid [8] was inactive.

For `O=C1c2c(O)ccc(O)c2C(=O)c2c(NCCN3CCCC(CCl)C3)ccc(NCCN3CCCC(CCl)C3)c21` (stereo not drawn), the IC50 with A2780 [1], in the experiment with A2780 [2] and in the experiment on A2780 [3] was greater than 1000 nM throughout. The result in the experiment on Nucleic Acid [8] and with Nucleic Acid [9] was inactive.

With `COc1cccc2c1C(=O)c1c(O)c3c(c(O)c1C2=O)C[C@@](O)(C(=O)CO)C[C@@H]3O[C@H]1C[C@H](N)[C@H](O)[C@H](C)O1` [DOXORUBICIN], the IC50 in the experiment on A2780 [1] worked out at 7.5 nM; with A2780 [2] it was 61 nM; in the experiment on A2780 [3], 3 nM. The “Ratio IC50” value in the experiment with A2780 [5] worked out at 8.1; in the experiment with A2780 [6] it was 0.4.

`O=C1c2c(O)ccc(O)c2C(=O)c2c(NCC[N+]3([O-])CCCCC3CCl)ccc(NCC[N+]3([O-])CCCCC3CCl)c21` (stereo not drawn): the IC50 in the experiment on A2780 [1], in the experiment on A2780 [2] and in the experiment on A2780 [3] was greater than 1000 nM in each case. Besides, in the experiment with Nucleic Acid [10], the result was inactive.

`CN(C)CCNc1ccc(NCCN2C(CCl)CCCC2CCl)c2c1C(=O)c1c(O)ccc(O)c1C2=O` (stereo not drawn): the values for the 50% inhibitory concentration (IC50) in the experiment on A2780 [1], with A2780 [2] and in the experiment on A2780 [3] were 24 nM, 106 nM and 357 nM, respectively. For the same molecule, the “Ratio IC50” value in the experiment on A2780 [5] amounted to 4.4; with A2780 [6], 14.9.

With `O=C1c2c(O)ccc(O)c2C(=O)c2c(NCCN3CCCC(CO)C3)ccc(NCCN3CCCC(CO)C3)c21` (stereo not drawn), the IC50 was 70 nM in the experiment with A2780 [1], greater than 1000 nM with A2780 [2] and 70 nM in the experiment with A2780 [3]. Further, the “Ratio IC50” value in the experiment with A2780 [6] was determined as 1.

For `CN(C)CCNc1ccc(NCCN2CCCCC2CCl)c2c1C(=O)c1c(O)ccc(O)c1C2=O` (stereo not drawn), the IC50 is 40 nM with A2780 [1], 91 nM in the experiment with A2780 [2] and 69 nM in the experiment on A2780 [3]. Besides, the “Ratio IC50” value in the experiment on A2780 [5] was 2.3; with A2780 [6], 1.7.

Take `O=C1c2c(O)ccc(O)c2C(=O)c2c(NCCN3CCCCC3)ccc(NCCN3CCCCC3)c21`: the IC50 in the experiment with A2780 [1], in the experiment on A2780 [2] and in the experiment on A2780 [3] was greater than 1000 nM in each case.
